Rows were chosen to be rich in hits. Some 2.5% of all compounds tested hit in one or more screens of this group.
NPY1 pot ag: NPY-Y1 receptor potentiators or agonists, primary screen, cell-based | Neuropeptide Y receptor type 1 (Homo sapiens), P25929 | NPY-Y1 expressing cells, potentiator/agonist activation | activation, % at 3.6 µM | hit rate 0.37% among 220,000; in the data active = activation above about 33%, passing the limit was not always enough;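 note: cells stimulated with NPY at EC10 then isoproterenol at EC100; 0% = low agonist plus stimulus and 100% = saturating agonist plus stimulus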
Target sequence (P25929 whole entry, looked up): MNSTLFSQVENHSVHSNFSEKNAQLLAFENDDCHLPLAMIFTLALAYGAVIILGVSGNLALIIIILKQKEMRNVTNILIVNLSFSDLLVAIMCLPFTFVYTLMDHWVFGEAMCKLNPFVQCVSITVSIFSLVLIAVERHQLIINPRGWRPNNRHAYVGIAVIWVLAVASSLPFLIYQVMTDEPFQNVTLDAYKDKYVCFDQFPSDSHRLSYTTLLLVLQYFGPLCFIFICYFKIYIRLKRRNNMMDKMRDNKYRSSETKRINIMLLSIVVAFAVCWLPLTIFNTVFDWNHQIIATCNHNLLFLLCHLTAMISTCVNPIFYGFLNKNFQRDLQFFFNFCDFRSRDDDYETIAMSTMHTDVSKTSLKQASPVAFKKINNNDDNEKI
NPY2 pot ag: NPY-Y2 potentiators or agonists, primary screen, cell-based. Neuropeptide Y receptor type 2 (Homo sapiens), P49146. cells expressing NPY-Y2, potentiator/agonist read-out. activation, % at 3.6 µM. hit rate 0.45% among 220,000. AID 1359, 2008; in the data active = activation above about 27%;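 note: cells stimulated with NPY near EC25 plus isoproterenol at EC100; 0% = vehicle plus submaximal agonist and 100% = vehicle plus saturating agonist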
Target sequence (P49146 whole entry, looked up): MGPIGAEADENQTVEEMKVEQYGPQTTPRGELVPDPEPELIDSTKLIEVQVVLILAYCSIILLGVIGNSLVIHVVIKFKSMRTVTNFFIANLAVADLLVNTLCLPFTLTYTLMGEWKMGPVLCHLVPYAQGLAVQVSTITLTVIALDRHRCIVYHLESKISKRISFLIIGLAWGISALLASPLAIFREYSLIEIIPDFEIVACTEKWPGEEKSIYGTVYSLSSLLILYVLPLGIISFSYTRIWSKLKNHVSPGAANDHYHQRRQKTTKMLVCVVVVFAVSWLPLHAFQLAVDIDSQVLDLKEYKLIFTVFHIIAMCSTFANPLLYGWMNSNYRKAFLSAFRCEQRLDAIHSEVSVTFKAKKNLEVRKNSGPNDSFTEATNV
Ins promoter up: insulin promoter activators in MIN6 cells, imaging, high-content screening, mouse beta cells; MIN6 insulin promoter-GFP reporter; hits give high values; z-score at 5 µM; hit rate 0.3% among 190,000; AID 1625, 2009;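 active = z-score above 3 at 5 µM with at least 500 cells counted in the well; inconclusive = wells under 500 cells, flagged as cytotoxic or low count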
NPY Y2 blocker: NPY-Y2 receptor antagonists, primary screen, cell-based; Neuropeptide Y receptor type 2 (Homo sapiens), P49146; NPY-Y2 expressing cells, antagonist mode; inhibition, % at 2.7 µM; hit rate 0.99% among 140,000; AID 793, 2007; in the data active = inhibition above about 17%;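 note: 0% = vehicle with agonist challenge and 100% = reference antagonist with challenge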
NPY-Y1 antag: NPY-Y1 receptor antagonists, primary screen, cell-based; Neuropeptide Y receptor type 1 (Homo sapiens), P25929; HEK293-CNG Y1 cells, membrane potential fluorescence; NPY at EC95, then isoproterenol; inhibition, % at 3.6 µM; hit rate 1% among 200,000;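 active = inhibition above the campaign mean inhibition of all tested compounds plus 3 SD, cut at about 20% in these data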;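 note: 0% = DMSO wells given NPY plus isoproterenol and 100% = isoproterenol alone without NPY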
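Material: HEK293 cells with Y1 receptor plus CNG channel; times: compound incubation 1 h at room temperature, readout 45 min post-stimulation; signal: fluorescence, membrane potential probe; read-out basis: fluorescence ratio normalized to % inhibition between controls; benchmarks: full-block control isoproterenol-only wells, zero-block control NPY plus isoproterenol wells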
INS promoter inh: inhibitors of insulin promoter-driven GFP, primary screen, imaging, TRM-6 cells, eGFP reporter, cell count. inhibition, % at 2 µM. AID 1273, 2008. reporter expression induced with tamoxifen. hit rate 0.9% among 130,000;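 active = inhibition above the mean plus 3 SD, with well images judged a real hit on visual review, cut at about 60% in these data, passing the limit was not always enough; inconclusive = inhibition over the cutoff but images rejected on review; inactive = inhibition not above the cutoff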
NPY-Y2 pot conf: NPY-Y2 potentiators or agonists, confirmation, cell-based | shares compounds with NPY2 pot ag | cell-based NPY-Y2 potentiator/agonist assay | hit rate 20% among 450 | AID 1539, 2009 | activation, % at 3.6 µM; in the data active = activation above about 33%
NPY-Y1 potentiator: NPY-Y1 potentiators or agonists, counter-screen for NPY-Y2 potentiator project, cell-based, fluorescence; hit rate 20% among 450; Y1 HEK293-CNG cells, membrane potential fluorescence; AID 1651, 2009; shares compounds with NPY2 pot ag; activation, % at 3.6 µM; in the data active = activation above about 45%;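 note: cells stimulated with submaximal NPY then isoproterenol with phosphodiesterase inhibitor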
NPY-Y1 agonist 2: NPY-Y1 direct agonists, selectivity assay for NPY-Y2 potentiator project, cell-based, fluorescence. shares compounds with NPY2 pot ag. HEK293 Y1-CNGC, membrane potential fluorescence, agonism. activation, % at 3.6 µM. hit rate 37% among 450. AID 1702, 2009;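 active = activation above the mean of DMSO-only control wells plus 3 SD, cut at about 18% in these data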;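 note: cells stimulated with 1 µM isoproterenol plus the PDE inhibitor Ro 20-1724; 0% = isoproterenol with DMSO and no NPY and 100% = 40 nM NPY; Y1 agonists lower the membrane potential dye signal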
CNGC inhibitor: CNGC cAMP sensor activity inhibitors, counter-screen for NPY-Y2 potentiator project, cell-based, HEK293-CNG parental, membrane potential fluorescence | shares compounds with NPY2 pot ag | isoproterenol cAMP | inhibition, % at 3.6 µM | hit rate 32% among 450 | AID 1703, 2009;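 active = inhibition above the control-well mean plus 3 SD of those wells, cut at about 22% in these data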;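 note: 0% = DMSO with isoproterenol and 100% = DMSO without isoproterenol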
NPY-Y2 ag 2: NPY-Y2 direct agonists, counter-screen for NPY-Y2 potentiator project, cell-based, fluorescence; hit rate 56% among 450; shares compounds with NPY2 pot ag; HEK293 Y2/CNGC cells, membrane potential fluorescence, agonist mode; activation, % at 3.6 µM;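 active = activation above the mean of solvent-only control wells plus 3 SD, cut at about 10% in these data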;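 note: cells stimulated by isoproterenol with no NPY added so direct agonism is tested; 0% = DMSO with isoproterenol alone and 100% = NPY at EC100 plus isoproterenol; agonism lowers probe fluorescence through less cAMP and CNG channel opening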
The depositor's hits bear a star; ? = inconclusive; nt = not tested or not shown.

SMILES	NPY1 pot ag	NPY2 pot ag	Ins promoter up	NPY Y2 blocker	NPY-Y1 antag	INS promoter inh	NPY-Y2 pot conf	NPY-Y1 potentiator	NPY-Y1 agonist 2	CNGC inhibitor	NPY-Y2 ag 2
COc1ccc(C2=NOC3(CC(=O)N(c4ccc(F)cc4)C3=O)C2)cc1 (configuration not stated)	-2.8	-19.1	0.27	nt	nt	nt	nt	nt	nt	nt	nt
C=CCN1C(=O)/C(=C/c2ccc(OC(C)=O)c(OCC)c2[N+](=O)[O-])SC1=S	9.9	36.1*	0.78	nt	4.3	25.0	14.2	-5.2	5.1	1.6	12.2*
CC1(C)CC(=O)c2cn3nc(C(F)(F)F)nc3nc2C1	-16.9	4.4	nt	-0.5	8.2	46.1	nt	nt	nt	nt	nt
CCN(CC)c1cc(C)c2cc(NC(=O)c3cccs3)ccc2n1	35.3	28.4*	0.37	nt	-3.7	-28.6	32.5	52.9*	34.7*	45.1*	34.5*
COc1ccc2cc(Br)ccc2c1CC(=O)N(C)C	14.2	2.3	0.13	nt	0.9	nt	nt	nt	nt	nt	nt
N#C/C(=C\Nc1ccccc1O)c1nc2ccccc2o1	14.7	30.6*	0.58	0.4	1.7	-31.0	24.5	36.5	28.6*	34.2*	18.3*
COc1ccc(COC(=O)c2ccc3c(=O)n4c(nc3c2)CCC4)cc1F	-21.6	58.9*	0.4	nt	nt	nt	-4.3	-5.3	-10.3	-3.0	10.3*
COC(=O)c1ccc(NC(=O)CSc2nnc(C(C)NC(=O)c3ccccc3Cl)n2C)cc1 (configuration not stated)	32.9	37.0*	1.76	-4.4	-1.2	35.1	10.1	16.2	17.0	10.2	28.4*
CC(=O)Nc1ccc(-c2cc3ccccc3o2)cc1	-5.8	28.6*	-0.4	0.8	2.4	-8.7	17.2	17.3	13.4	11.8	12.9*
O=C(c1ccc(CNS(=O)(=O)c2ccccc2)cc1)N1CCN(Cc2ccccc2)CC1	31.8	27.1*	-0.14	2.0	-7.2	11.5	-5.4	-8.7	-14.9	0.6	-1.1
O=S(=O)(c1ccccc1)N1CCC(O)(CSc2ccc(Cl)cc2)CC1	-14.4	33.8*	nt	3.2	8.8	-57.1	-12.7	-56.2	11.9	-16.5	4.9
COc1ccc(NC(=O)O/N=C/c2ccncc2)cc1	12.7	20.9	nt	nt	-2.8	nt	nt	nt	nt	nt	nt
Cc1cc(NC(=O)c2ccccc2F)n(-c2nc3ccccc3[nH]2)n1	19.9	91.1*	-2.34	0.7	0.8	nt	-0.7	-4.3	-3.3	4.6	1.3
Cc1cc(Br)ccc1OCCCCNC(C)(C)C	-11.5	2.5	1.78	6.1	-1.8	-30.8	nt	nt	nt	nt	nt
O=C(c1cccs1)N1CCN(Cc2ccccc2[N+](=O)[O-])CC1	2.7	3.1	0.29	2.0	-6.7	21.4	nt	nt	nt	nt	nt
Oc1ccccc1N=Nc1ccccc1O	31.5	29.2*	?	nt	-4.1	-118.2	35.8*	45.8*	29.9*	27.4*	42.6*
O=C(NNc1ccc(C(F)(F)F)cc1[N+](=O)[O-])c1ccc(NS(=O)(=O)c2ccc(F)cc2)cc1	37.9	44.6*	-1.48	-6.3	-11.6	40.5	58.1*	71.6*	61.6*	62.0*	61.9*
Cc1ccc(Cn2nnc3c(=O)n(Cc4ccccc4C)cnc32)cc1	-2.6	0.6	nt	16.4	8.5	nt	nt	nt	nt	nt	nt
CC(=O)N(Cc1ccc(F)cc1)C1=C(NCc2ccccc2)C(=O)c2ccccc2C1=O	-7.3	37.6*	nt	2.2	2.9	50.0	16.0	9.7	0.5	12.7	10.3*
c1cnc(N2CCN(c3ncnc4c3oc3ccccc34)CC2)nc1	nt	nt	0.2	nt	nt	nt	nt	nt	nt	nt	nt
CCCOC(=O)c1ccc(NC(=O)c2cc(=O)[nH]c3ccccc23)cc1	-7.8	-29.8	0.17	nt	nt	nt	nt	nt	nt	nt	nt
Cc1ccccc1CN1CCN(Cc2ccccc2C(F)(F)F)CC1	-14.9	-13.4	-0.81	3.9	10.9	43.7	nt	nt	nt	nt	nt
CC(=O)ONC(=Nc1ccccc1)c1nonc1N	17.0	-27.4	0.17	nt	nt	nt	nt	nt	nt	nt	nt
CC(C)(C(=O)c1ccccc1)/[N+]([O-])=C/c1ccc(Br)cc1	1.3	5.7	nt	1.3	8.3	6.7	nt	nt	nt	nt	nt
COc1cccc(N(C(=O)Cn2nnc(-c3ccc(Cl)cc3)n2)C(C(=O)NCC2CCCO2)c2ccc(C)cc2)c1 (configuration not stated)	-7.7	1.1	-0.28	nt	2.0	nt	nt	nt	nt	nt	nt
SMILES	NPY1 pot ag	NPY2 pot ag	Ins promoter up	NPY Y2 blocker	NPY-Y1 antag	INS promoter inh	NPY-Y2 pot conf	NPY-Y1 potentiator	NPY-Y1 agonist 2	CNGC inhibitor	NPY-Y2 ag 2
CCOC(=O)C(C)/C(C)=N/NC(=O)CCC(=O)Nc1cc(C)ccc1C (configuration not stated)	8.7	12.1	0.3	nt	-0.1	nt	nt	nt	nt	nt	nt
Cc1nc2ccccn2c1-c1ccnc(SCc2ccc(Cl)cc2)n1	-51.6	48.7*	-0.6	nt	nt	nt	-43.5	-81.4	-54.5	-48.5	-35.9
COC(=O)/C(=C/c1cn(C(C)=O)c2ccccc12)[N+](=O)[O-]	34.9	60.5*	-0.28	nt	nt	nt	18.0	31.6	24.6*	20.1	17.6*
O=C(Nc1cccc([N+](=O)[O-])c1)c1cc2ccccc2cc1O	27.9	57.4*	-5.69	nt	nt	nt	5.7	-20.5	-12.5	1.5	11.2*
C/C(=N\NC(=O)c1cccc(F)c1)c1ccc(Br)s1	-9.3	-20.7	-0.52	1.0	6.8	19.4	nt	nt	nt	nt	nt
N#Cc1cnn(-c2ccc(F)cc2)c1N	12.8	55.2*	-0.15	nt	nt	nt	-6.5	-13.7	-25.4	-7.3	-14.9
CCOC(=O)c1cnc2ccc(OCC)cc2c1NCCN1CCOCC1	-22.1	-24.5	-0.99	nt	9.7	42.9	nt	nt	nt	nt	nt
COc1ccc(/C=N/Nc2snc(SC)c2C#N)cc1OC	23.6	8.3	-0.55	-1.6	-2.6	-7.7	nt	nt	nt	nt	nt
Cc1c(C(C)C)c(=O)n(-c2ccc(S(=O)(=O)NCc3ccccc3)cc2)n1C	-23.1	35.1*	?	nt	-0.7	nt	1.6	-39.7	-27.5	-8.8	1.4
